# ABCB6 inh MLPCN: human ABCB6 transporter inhibition. Q9NP58. K562-ABCB6 porphyrin accumulation, flow cytometry, 1 h; hits give low values. fluorescence ratio to DMSO, % at 10 µM. actives 0.19% (n = 360,000). AID 602162;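 active = fluorescence ratio to DMSO below 75%, the collection mean minus 3 SD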;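 also: signal is porphyrin accumulated inside mitochondria; 100% equals median channel fluorescence of DMSO control wells; lower ratio means ABCB6 inhibition with less porphyrin fluorescence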
# Target sequence (Q9NP58 whole entry, looked up): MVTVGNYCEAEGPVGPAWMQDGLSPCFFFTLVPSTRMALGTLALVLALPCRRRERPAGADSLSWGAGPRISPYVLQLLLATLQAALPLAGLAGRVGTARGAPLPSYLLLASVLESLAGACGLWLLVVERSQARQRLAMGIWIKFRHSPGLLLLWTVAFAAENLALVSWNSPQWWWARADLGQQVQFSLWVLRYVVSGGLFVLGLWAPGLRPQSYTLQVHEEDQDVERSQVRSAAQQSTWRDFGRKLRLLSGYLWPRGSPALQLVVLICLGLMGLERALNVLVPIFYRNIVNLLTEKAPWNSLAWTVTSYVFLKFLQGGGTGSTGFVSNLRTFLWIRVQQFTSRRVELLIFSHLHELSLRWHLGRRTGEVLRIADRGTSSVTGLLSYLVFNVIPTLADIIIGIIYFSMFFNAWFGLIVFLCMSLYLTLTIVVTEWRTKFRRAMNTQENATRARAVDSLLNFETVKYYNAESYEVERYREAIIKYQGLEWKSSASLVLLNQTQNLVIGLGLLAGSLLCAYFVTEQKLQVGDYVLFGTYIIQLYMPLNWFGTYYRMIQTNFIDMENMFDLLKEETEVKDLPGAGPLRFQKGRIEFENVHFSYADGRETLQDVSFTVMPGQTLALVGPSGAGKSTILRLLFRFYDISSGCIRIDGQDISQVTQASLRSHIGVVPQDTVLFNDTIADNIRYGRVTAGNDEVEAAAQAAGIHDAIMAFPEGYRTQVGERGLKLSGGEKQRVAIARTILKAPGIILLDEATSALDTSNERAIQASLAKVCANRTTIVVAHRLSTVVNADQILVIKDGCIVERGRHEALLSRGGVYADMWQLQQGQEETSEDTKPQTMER
# SR-BI DiI-HDL act: activators of SR-BI mediated HDL lipid uptake; CHO ldlA[mSR-BI] cells, DiI-HDL uptake fluorescence, 3 h; 100 = double the neutral-control signal; activation, % at 12.5 µM; AID 504775; actives 0.096% (n = 320,000);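 active = mean replicate activation of at least 60% and every replicate at or above 60%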;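 also: 0% = median plate neutral-control signal and 100% = twice that signal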
#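 System: LDL receptor-deficient CHO ldlA cells overexpressing murine SR-BI | Timing: 3 h uptake period with compound, 37 °C | Medium: HEPES-buffered (25 mM, pH 7.4) F12 plus 0.5% BSA | Dosing: Single-point compound dose | Signal: Bottom-read fluorescence, 550/595 nm | Read-out: Retained DiI signal reflecting DiI-HDL uptake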
# HIF activator: HIF pathway transcriptional activation; U2OS HRE-luciferase reporter, luminescence; normalized: DMSO 0%, desferrioxamine 100%; activation, % at 7.5 µM (by protocol); actives 0.32% (n = 300,000); AID 1910;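 active = mean activation of at least 10% of the iron chelator positive control signal, with at least half of replicates also reaching 10%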
# SR-BI HDL uptake: inhibitors of mouse SR-BI mediated HDL lipid uptake; Q61009; ldlA[mSR-BI] CHO cells, DiI-HDL uptake fluorescence, 3 h; inhibition, % at 12.5 µM; actives 0.96% (n = 320,000);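 active = mean replicate inhibition of at least 70% and a set share of replicates each scoring 70 or more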;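 also: 0% = median of neutral control wells and 100% = median of positive control wells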
# FXN GAA850 act: activators of GAA850 frataxin (FXN) promoter | activation, % at 6 µM | HEK293 lucGAA850 FXN promoter luciferase reporter, 24 h; percent of 10 µM SAHA response | AID 540364 | actives 0.56% (n = 360,000);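 active = activation above the average of all compounds screened plus 3 SD, cutoff fixed separately per campaign, cut at about 7.5% in these data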;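 also: 0% = DMSO wells and 100% = 10 µM SAHA wells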
# AHR activator: activators of human aryl hydrocarbon receptor. AHR-responsive luciferase reporter cells, luminescence. activation, % at 5 µM. actives 2.5% (n = 320,000); in the data active = activation above about 47%;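 also: 0% = vehicle wells and 100% = reference agonist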
# Numbers without * were called inactive; . = no result given. A selection: hits, their analogues and other compounds. The true share with any hit is near 3.9%.
SMILES,ABCB6 inh MLPCN,SR-BI DiI-HDL act,HIF activator,SR-BI HDL uptake,FXN GAA850 act,AHR activator
C#CCn1c(O)c(N=NC(=O)C(O)c2ccccc2)c2ccccc21 (configuration not stated),98.0,-0.9,-0.4,0.9,2.4,66.8*
Cc1ccc(NC(=O)CN2CCc3cc4c(cc3C2)OCCCO4)cc1,84.0,-7.0,-0.1,7.0,1.7,2.0
O=C(c1cc([N+](=O)[O-])ccc1N1CCCCC1)N1CCc2ccccc21,84.0,-75.6,0.5,75.6*,-6.1,2.9
CC(/C=C/c1ccc2c(c1)OCO2)=N/NC(=O)CNc1ccc(C)cc1,99.0,-18.8,-54.6,18.8,-1.0,97.3*
Cc1[nH]n(C(N)=S)c(=O)c1N=Nc1ccc(S(=O)(=O)N2CCCC2)cc1,75.0,25.5,-21.5,-25.5,1.3,2.3
N#Cc1cc2c(N)c(C(=O)Nc3ccccc3)sc2nc1N,.,.,4.1,.,.,64.2*
Cc1ccc(S(=O)(=O)N2CCC(C(=O)NCCCOC(C)C)CC2)cc1,88.0,-0.5,0.0,0.5,-4.0,-7.3
NC(=O)c1ccccc1NC(=O)c1ccccc1S(=O)(=O)c1ccccc1[N+](=O)[O-],97.0,-1.6,0.0,1.6,0.1,2.7
Cc1cc(NC(=O)CN2CCN(S(=O)(=O)c3ccc4ccccc4c3)CC2)no1,85.0,-5.2,-0.5,5.2,4.9,2.6
COc1ccccc1NC(=O)CSc1nc2n[nH]c(C)c2c(=N)n1-c1ccccc1Cl,97.0,12.9,0.0,-12.9,-3.5,75.3*
CC(=O)c1ccc(C(=O)N2CCC(CO)(Cc3cccc(C(F)(F)F)c3)CC2)cc1,93.0,-62.9,0.3,62.9,0.4,1.7
COc1cc(NC(=O)c2ccco2)c(C(=O)OCC(=O)c2c[nH]c3ccccc23)cc1OC,106.0,-43.3,0.2,43.3,-6.5,54.8*
CN(/N=C/c1ccc(O)cc1O)c1nc(-c2ccccc2)cc(-c2ccccc2)n1,93.0,-90.3,0.2,90.3*,1.2,13.3
O=S(=O)(Nc1c(O)ccc2ccccc12)c1ccccc1,126.0,9.3,0.0,-9.3,0.4,54.3*
CCOc1ccccc1NC(=O)C(CC(C)C)NC(=O)C1CCCCC1 (configuration not stated),98.0,-48.6,-0.5,48.6,-2.1,7.5
N#C/C(=C(/O)c1ccc(Cl)cc1)c1nc2ccccc2[nH]1,95.0,-19.9,-1.2,19.9,1.1,8.0
CC(C)c1ccc(NC(=O)c2cccnc2)cc1,101.0,25.0,2.9,-25.0,5.7,37.5
O=[N+]([O-])c1ccn(-c2nc(-c3ccccc3)cc(C(F)(F)F)n2)n1,101.0,-16.5,-0.2,16.5,0.4,-2.7
CN(C(=O)COC(=O)c1ccc(-c2ccc(O)cc2)cc1)C1CCS(=O)(=O)C1 (configuration not stated),96.0,.,0.6,.,1.1,1.4
Cc1ccc(NC(=O)N2CCCC2c2cccs2)cc1 (configuration not stated),101.0,-10.2,-0.5,10.2,2.2,2.2
COc1ccc(Cl)c2c1[nH]c1nc(SCc3ccccn3)nnc12,87.0,-30.4,4.2,30.4,4.8,58.9*
CCOc1cc(/C=N/NC(=O)c2cccnc2)ccc1OCc1ccc(C(=O)OC)o1,99.0,-13.1,13.6*,13.1,1.3,4.7
O=C(O)c1ccc2c(c1)S(=O)(=O)c1cc(N3CCN(c4ncccn4)CC3)ccc1C2=O,95.0,.,.,.,1.5,.
Cc1oc(-c2ccc(Cl)cc2)cc1C(=O)O,89.0,7.7,1.0,-7.7,1.6,5.2
NC(=O)c1ccc(NC(=O)CN2CCN(S(=O)(=O)c3ccc4ccccc4c3)CC2)cc1,100.0,-3.2,.,3.2,1.0,-0.6
SMILES,ABCB6 inh MLPCN,SR-BI DiI-HDL act,HIF activator,SR-BI HDL uptake,FXN GAA850 act,AHR activator
CC[C@@]12C(=O)N(c3ccc(OC)cc3)C(=O)N1[C@H](c1cccc(C)c1)[C@@H]1C(=O)N(Cc3ccccc3)C(=O)[C@@H]12,99.0,9.0,0.5,-9.0,3.8,2.3
CCOCCn1c(=NC(=O)/C=C/c2ccccc2Cl)sc2cc(NC(C)=O)ccc21,101.0,-70.7,-0.3,70.7*,0.9,26.6
Cc1cccc(C2NC(=O)c3c(sc(C)c3C)N2)c1O (configuration not stated),103.0,17.7,0.0,-17.7,1.3,22.9
CCCCn1nc(C(=O)Nc2nc3c(s2)CCCC3)c2ccccc2c1=O,100.0,-0.4,-0.1,0.4,1.6,5.1
C/C(CCc1oc2ccc(Br)cc2c1-c1ccc(C)o1)=N/O,97.0,-37.1,-39.4,37.1,2.3,56.4*
CCc1nc(SCC(=O)c2cccs2)c2oc3ccccc3c2n1,100.0,-31.3,0.1,31.3,3.3,57.0*
O=C(N/N=C1\CC2CC=CC12)c1ccc(Br)cc1 (configuration not stated),97.0,15.2,-0.1,-15.2,1.1,3.8
COc1cccc(/C=N/NC(=O)c2cc3c(OC)cccc3[nH]2)c1OC,388.0,.,-0.1,.,-0.7,54.3*
Oc1ccc(Cl)cc1-c1cc(-c2ccco2)[nH]n1,80.0,-38.5,1.4,38.5,0.8,47.2*
COc1ccc(/C=N/NC(=O)c2ccoc2C)cc1CN1CCN(c2ccc(F)cc2)CC1,99.0,-21.1,-12.2,21.1,3.1,73.3*
COc1cc(NC(=O)c2ccco2)c(OC)cc1NC(=O)c1cc(OC)c(OC)c(OC)c1,86.0,-79.4,-0.7,79.4*,-4.5,7.5
COc1cccc(C(=O)OCC(=O)NCCC2=CCCCC2)c1,100.0,14.8,.,-14.8,-0.4,1.1
COc1ccc(CCNC(=S)N2CCC(C(=O)c3ccc(F)cc3)CC2)cc1OC,86.0,-80.2,-0.7,80.2*,-2.9,-0.3
CSc1ccc(C#N)cc1NC(=O)c1ccccc1,93.0,-53.8,-0.2,53.8,2.1,15.3
COc1ccc(OC)c(/C=C/C(=O)NCCc2nc3ccccc3[nH]2)c1,96.0,-29.4,-0.2,29.4,-1.7,11.4
COc1ccc(/C=N/n2cc(-c3ccccc3)nc2N)cc1,94.0,11.8,1.7,-11.8,-0.7,67.8*
Cn1nnc(NC(=S)NC(=O)c2ccco2)n1,103.0,11.1,0.0,-11.1,3.1,0.3
CCOc1cc(C(=O)Nc2cc(C)on2)cc(OCC)c1OCC,102.0,-43.8,-0.1,43.8,-1.7,63.7*
Cc1c(C(=O)N2CCCCC2)sc(NC(=O)C2CC2)c1C#N,94.0,240.6*,-0.2,-240.6,-0.1,0.8
COc1ccc(-n2c(=O)c3c4c(sc3n(CC(=O)Nc3cc(C)[nH]n3)c2=O)CCCC4)c(OC)c1,102.0,25.6,-0.5,-25.6,-0.5,2.6
CCCCNC(=O)NC1CCCC1,98.0,34.4,0.1,-34.4,1.3,1.2
CC(=O)Nc1ccc(NC(=O)c2cc(-c3ccc(C)c(C)c3O)n[nH]2)cc1,97.0,-72.9,-6.9,72.9*,1.4,1.0

# Source: PubChem
